Tests used:
DU-145 = experiment: Cytotoxicity against human DU145 cells assessed as reduction in mean cell viability after 72 hrs by MTT assay; type: functional, cell-based; conditions: DU-145, 72 h
Procedure, shortened: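 DU-145 prostate cells in RPMI-1640 with 10% heat-inactivated FBS, penicillin–streptomycin and 2 mM L-glutamine. Seeded at 2000 cells/well and left 24 h to adhere. Compound added in ethanol (1% final) for 72 h at 37 °C, 5% CO₂, with ethanol-only controls. Formazan dissolved in DMSO and read at 550 nm (690 nm reference). IC₅₀ derived by nonlinear regression of viability versus vehicle.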

HeLa = experiment: Cytotoxicity against human HeLa cells assessed as reduction in mean cell viability after 72 hrs by MTT assay; type: functional, cell-based
Procedure, shortened: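 HeLa-CCL-2 cells in DMEM with 10% heat-inactivated FBS, 2 mM L-glutamine and nonessential amino acids. Plated at 1000 cells/well with 24 h adherence. Treated in ethanol (1% final) for 72 h at 37 °C under 5% CO₂, with ethanol controls. Absorbance of DMSO-dissolved formazan at 550 nm, 690 nm reference. IC₅₀ by nonlinear regression of percent viability.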

[1] = Cytotoxicity against human GM00637 cells assessed as reduction in mean cell viability after 72 hrs by MTT assay; type: cell-based; conditions: GM00637, 72 h
Procedure, shortened: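 SV40-transformed normal skin fibroblasts (GM00637) in MEM Eagle–Earle BSS with 15% heat-inactivated FBS, 2 mM L-glutamine, 2× amino acids and vitamins. Seeded at 10,000 cells/well and left 24 h to adhere. Ethanol-delivered compound (1% final) for 72 h at 37 °C, 5% CO₂. MTT formazan in DMSO read at 550/690 nm. Viability relative to vehicle; IC₅₀ by nonlinear regression.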

| SMILES | IC50 (DU-145) [µM] | IC50 (HeLa) [µM] | IC50 [1] [µM] |
| --- | --- | --- | --- |
| CCCCn1cnc2c1C(=O)c1nc3n(c1C2=O)CCCC3 | 1.35 | 1.28 | 2.12 |
| O=C1c2nc3n(c2C(=O)c2nc4n(c21)CCCCC4)CCCCC3 | 4.46 | 1.78 | > 5 |
